Results published in ChEMBL document CHEMBL1146517, “Scleritodermin A, a cytotoxic cyclic peptide from the lithistid sponge Scleritoderma nodosum” (J Nat Prod, 2004).
The source made the active and inactive calls. The calls are words filed in the database; no cut-off is given here.

Assays:
[1] = tested on: A2780; assay: Induction of apoptosis in human A2780 cells at 1.3 uM after 24 hrs by TUNEL assay; format: functional
Summary of the method: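 A2780 cells seeded in six-well plates, treated the next day for 24 h, then collected. Apoptosis scored by TUNEL assay read by flow cytometry, with doublet discrimination gates during acquisition and analysis; apoptosis expressed as fold induction.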

[2] = tested on: HCT-116; assay: Cytotoxicity against VM46-resistant human HCT116 cells overexpressing P-gp after 72 hrs by MTS assay; format: functional, cell-based; settings: HCT-116, 72 h
Summary of the method: (§1)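 Cells grown in RPMI 1640 with 5 mM HEPES and 10% FBS; HCT116/VM46 is a multidrug-resistant subline of HCT116. Seeded in microtiter plates, compound added 24 h later as serial dilutions, then 72 h at 37 °C. MTS plus phenazine methosulfate added, absorbance read at 492 nm as viable-cell measure; IC50 reported.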

[3] = tested on: A2780; assay: Cytotoxicity against human A2780 cells after 72 hrs by MTS assay; format: functional, cell-based; settings: A2780, 72 h; summary of the method: as §1
[4] = tested on: SK-BR-3; assay: Cytotoxicity against human SKBR3 cells after 72 hrs by MTS assay; format: functional, cell-based; settings: SK-BR-3, 72 h; summary of the method: as §1
[5] = tested on: HCT-116; assay: Cytotoxicity against human HCT116 cells after 72 hrs by MTS assay; format: functional, cell-based; settings: HCT-116, 72 h; summary of the method: as §1
[6] = tested on: A2780; assay: Cell cycle arrest in human A2780 cells assessed as accumulation at G2/M phase at 1.3 uM after 24 hrs by flow cytometry analysis; format: functional, cell-based
Summary of the method: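 A2780 cells seeded in six-well plates, compound added next day for 24 h. Cells trypsinized, fixed overnight in 80% ethanol at -20 °C, PBS-washed, stained 1 h at RT with propidium iodide (50 µg/mL) and RNase (10 µg/mL). Flow cytometry; G0/G1, S and G2-M fractions calculated from DNA histograms.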

[7] = tested on: HCT-116; assay: Ratio of IC50 for VM46-resistant human HCT116 cells overexpressing P-gp to IC50 for human HCT116 cells; format: functional
[8] = organism: Bos taurus; assay: Inhibition of GTP-induced calf brain tubulin polymerization at 10 uM
Summary of the method: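 Twice-cycled calf brain tubulin in 100 mM MES pH 6.6, 1 mM EGTA, 0.5 mM MgCl2, preincubated with compound. Polymerization started with 500 µM GTP; absorbance at 350 nm read every 36 s in cuvettes held at 37 °C.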

Row | inhibition [8] | Structure (SMILES) | fold change (FC) [1] | IC50 [2] | IC50 [3] | IC50 [4] | IC50 [5] | Activity [6] | Ratio IC50 [7]
1 | 50% | CC[C@@H](C)[C@@H]1NC(=O)[C@@H]2CCCN2C(=O)[C@@H](NC(=O)[C@@H]2CCCN2C(=O)[C@@H](COC)NS(=O)(=O)[O-])COC(=O)/C(C)=C\C(C)=C\c2csc(n2)[C@H](Cc2ccc(O)cc2)NC(=O)C1=O.[Na+] [SCLERITODERMIN A] | 5.5 | 5600 nM | 940 nM | 670 nM | 1900 nM | Active | 2.9
2 | – | CC[C@]1(O)C[C@@H]2CN(CCc3c([nH]c4ccccc34)[C@@](C(=O)OC)(c3cc4c(cc3OC)N(C)[C@H]3[C@@](O)(C(=O)OC)[C@H](OC(C)=O)[C@]5(CC)C=CCN6CC[C@]43[C@@H]65)C2)C1 [VINBLASTINE] | – | 135 nM | 5 nM | 72 nM | 3 nM | – | 45
